Data as given in ChEMBL document CHEMBL4689842, “EUbOPEN Chemogenomics Library wave 1” (2021).

Test system: Fibroblast
Assay: Multiplex assay against human fibroblast
Type: toxicity, cell-based
Method in brief: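 Phenotypes for tubulin, mitochondrial mass and membrane permeability are expressed as per cents of healthy-nucleus cells. Cells were stained live at seeding with Hoechst33342, BioTracker Green Microtubule Cytoskeleton Dye, MitoTracker Red and Annexin V Alexa Fluor 680, then imaged after compound addition on a CQ1 microscope at 37°C and 5% CO2. Machine-learning gating in CellPathfinder separated Hoechst high-intensity objects from normal cells, divided normal cells by nuclear state (healthy, pyknosed, fragmented) and divided pyknosed cells into mitotic or apoptotic.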

[1] = 12 h, 1 µM, compound concentration 1 uM, replicate 1
[2] = 12 h, 1 µM, compound concentration 1 uM, replicate 2
[3] = 12 h, 10 µM, compound concentration 10 uM, replicate 1
[4] = 12 h, 10 µM, compound concentration 10 uM, replicate 2
[5] = 24 h, 1 µM, compound concentration 1 uM, replicate 1
[6] = 24 h, 1 µM, compound concentration 1 uM, replicate 2
[7] = 24 h, 10 µM, compound concentration 10 uM, replicate 1
[8] = 24 h, 10 µM, compound concentration 10 uM, replicate 2
[9] = 48 h, 1 µM, compound concentration 1 uM, replicate 1
[10] = 48 h, 1 µM, compound concentration 1 uM, replicate 2
[11] = 48 h, 10 µM, compound concentration 10 uM, replicate 1
[12] = 48 h, 10 µM, compound concentration 10 uM, replicate 2

`CNC(=O)Nc1ccc(-c2nc(N3CC4CCC(C3)O4)c3cnn(C4CCC5(CC4)OCCO5)c3n2)cc1` was tested, and the “Population Apoptotic (%)” value [1] was 47%, the “Population Fragmented Nuclei (%)” value [1] was 38% and the “Population Healthy Nuclei (%)” value [1] was 32%. For the same compound, the “Population Hoechst High Intensity Objects (%)” value [1] was 14%, the “Population Membrane Permeable-Phenotype (%)” value [1] was 29% and the “Population Mitochondria Different-Phenotype (%)” value [1] was 4%. The “Population Mitotic Cells (%)” value [1] was 52%, the “Population Normal (%)” value [1] was 85% and the “Population Pyknosed Nuclei (%)” value [1] was 28%. The “Population Tubulin-Different-Phenotype (%)” value [1] was 54%, the “Total Cell Count” value [1] was 85 and the “Population Apoptotic (%)” value [2] was 0%. The “Population Fragmented Nuclei (%)” value [2] was 28%, the “Population Healthy Nuclei (%)” value [2] was 55% and the “Population Hoechst High Intensity Objects (%)” value [2] was 10%. The “Population Membrane Permeable-Phenotype (%)” value [2] was 5%, the “Population Mitochondria Different-Phenotype (%)” value [2] was 13% and the “Population Mitotic Cells (%)” value [2] was 100%. The “Population Normal (%)” value [2] was 89%, the “Population Pyknosed Nuclei (%)” value [2] was 16% and the “Population Tubulin-Different-Phenotype (%)” value [2] was 18%. The “Total Cell Count” value [2] was 54, the “Population Apoptotic (%)” value [3] was 50% and the “Population Fragmented Nuclei (%)” value [3] was 28%. The “Population Healthy Nuclei (%)” value [3] was 29%, the “Population Hoechst High Intensity Objects (%)” value [3] was 16% and the “Population Membrane Permeable-Phenotype (%)” value [3] was 30%. The “Population Mitochondria Different-Phenotype (%)” value [3] was 15%, the “Population Mitotic Cells (%)” value [3] was 50% and the “Population Normal (%)” value [3] was 83%. The “Population Pyknosed Nuclei (%)” value [3] was 41%, the “Population Tubulin-Different-Phenotype (%)” value [3] was 96% and the “Total Cell Count” value [3] was 104. For the same compound, the “Population Apoptotic (%)” value [4] was 25%, the “Population Fragmented Nuclei (%)” value [4] was 13% and the “Population Healthy Nuclei (%)” value [4] was 54%. The “Population Hoechst High Intensity Objects (%)” value [4] was 6%, the “Population Membrane Permeable-Phenotype (%)” value [4] was 36% and the “Population Mitochondria Different-Phenotype (%)” value [4] was 75%. The “Population Mitotic Cells (%)” value [4] was 75%, the “Population Normal (%)” value [4] was 93% and the “Population Pyknosed Nuclei (%)” value [4] was 32%. For the same compound, the “Total Cell Count” value [4] was 107, the “Population Apoptotic (%)” value [5] was 38% and the “Population Fragmented Nuclei (%)” value [5] was 30%. The “Population Healthy Nuclei (%)” value [5] was 33%, the “Population Hoechst High Intensity Objects (%)” value [5] was 20% and the “Population Membrane Permeable-Phenotype (%)” value [5] was 25%. For the same compound, the “Population Mitochondria Different-Phenotype (%)” value [5] was 10%, the “Population Mitotic Cells (%)” value [5] was 61% and the “Population Normal (%)” value [5] was 79%. For the same compound, the “Population Pyknosed Nuclei (%)” value [5] was 35%, the “Population Tubulin-Different-Phenotype (%)” value [5] was 60% and the “Total Cell Count” value [5] was 74. For the same compound, the “Population Apoptotic (%)” value [6] was 25%, the “Population Fragmented Nuclei (%)” value [6] was 19% and the “Population Healthy Nuclei (%)” value [6] was 64%. The “Population Hoechst High Intensity Objects (%)” value [6] was 18%, the “Population Membrane Permeable-Phenotype (%)” value [6] was 8% and the “Population Mitochondria Different-Phenotype (%)” value [6] was 6%. The “Population Mitotic Cells (%)” value [6] was 75%, the “Population Normal (%)” value [6] was 81% and the “Population Pyknosed Nuclei (%)” value [6] was 16%. The “Population Tubulin-Different-Phenotype (%)” value [6] was 23%, the “Total Cell Count” value [6] was 55 and the “Population Apoptotic (%)” value [7] was 77%. The “Population Fragmented Nuclei (%)” value [7] was 28%, the “Population Healthy Nuclei (%)” value [7] was 35% and the “Population Hoechst High Intensity Objects (%)” value [7] was 18%. The “Population Membrane Permeable-Phenotype (%)” value [7] was 25%, the “Population Mitochondria Different-Phenotype (%)” value [7] was 37% and the “Population Mitotic Cells (%)” value [7] was 22%. For the same compound, the “Population Normal (%)” value [7] was 81%, the “Population Pyknosed Nuclei (%)” value [7] was 35% and the “Population Tubulin-Different-Phenotype (%)” value [7] was 88%. For the same compound, the “Total Cell Count” value [7] was 93, the “Population Apoptotic (%)” value [8] was 41% and the “Population Fragmented Nuclei (%)” value [8] was 8%. The “Population Healthy Nuclei (%)” value [8] was 42%, the “Population Hoechst High Intensity Objects (%)” value [8] was 6% and the “Population Membrane Permeable-Phenotype (%)” value [8] was 44%. For the same compound, the “Population Mitochondria Different-Phenotype (%)” value [8] was 84%, the “Population Mitotic Cells (%)” value [8] was 58% and the “Population Normal (%)” value [8] was 93%. For the same compound, the “Population Pyknosed Nuclei (%)” value [8] was 49%, the “Population Tubulin-Different-Phenotype (%)” value [8] was 96% and the “Total Cell Count” value [8] was 90. The “Population Apoptotic (%)” value [9] was 33%, the “Population Fragmented Nuclei (%)” value [9] was 42% and the “Population Healthy Nuclei (%)” value [9] was 37%. For the same compound, the “Population Hoechst High Intensity Objects (%)” value [9] was 19%, the “Population Membrane Permeable-Phenotype (%)” value [9] was 13% and the “Population Mitochondria Different-Phenotype (%)” value [9] was 8%. For the same compound, the “Population Mitotic Cells (%)” value [9] was 66%, the “Population Normal (%)” value [9] was 80% and the “Population Pyknosed Nuclei (%)” value [9] was 19%. The “Population Tubulin-Different-Phenotype (%)” value [9] was 43%, the “Total Cell Count” value [9] was 76 and the “Population Apoptotic (%)” value [10] was 75%. For the same compound, the “Population Fragmented Nuclei (%)” value [10] was 33%, the “Population Healthy Nuclei (%)” value [10] was 61% and the “Population Hoechst High Intensity Objects (%)” value [10] was 12%. The “Population Membrane Permeable-Phenotype (%)” value [10] was 10%, the “Population Mitochondria Different-Phenotype (%)” value [10] was 2% and the “Population Mitotic Cells (%)” value [10] was 25%. The “Population Normal (%)” value [10] was 87%, the “Population Pyknosed Nuclei (%)” value [10] was 5% and the “Population Tubulin-Different-Phenotype (%)” value [10] was 10%. The “Total Cell Count” value [10] was 88, the “Population Apoptotic (%)” value [11] was 50% and the “Population Fragmented Nuclei (%)” value [11] was 42%. For the same compound, the “Population Healthy Nuclei (%)” value [11] was 37%, the “Population Hoechst High Intensity Objects (%)” value [11] was 19% and the “Population Membrane Permeable-Phenotype (%)” value [11] was 19%. For the same compound, the “Population Mitochondria Different-Phenotype (%)” value [11] was 61%, the “Population Mitotic Cells (%)” value [11] was 50% and the “Population Normal (%)” value [11] was 80%. For the same compound, the “Population Pyknosed Nuclei (%)” value [11] was 20%, the “Population Tubulin-Different-Phenotype (%)” value [11] was 80% and the “Total Cell Count” value [11] was 87. The “Population Apoptotic (%)” value [12] was 33%, the “Population Fragmented Nuclei (%)” value [12] was 48% and the “Population Healthy Nuclei (%)” value [12] was 49%. The “Population Hoechst High Intensity Objects (%)” value [12] was 9%, the “Population Membrane Permeable-Phenotype (%)” value [12] was 18% and the “Population Mitochondria Different-Phenotype (%)” value [12] was 12%. The “Population Mitotic Cells (%)” value [12] was 66%, the “Population Normal (%)” value [12] was 90% and the “Population Pyknosed Nuclei (%)” value [12] was 2%. The “Population Tubulin-Different-Phenotype (%)” value [12] was 92% and the “Total Cell Count” value [12] was 122.
